In the library only some 6.4% were active in any assay of this set; here they are far more common.
TbMetRS inhib – T. brucei MetRS inhibitors, primary screen, biochemical, luminescence | methionyl-tRNA synthetase (Trypanosoma brucei brucei) | purified T. brucei MetRS, ATP depletion, Kinase-Glo luminescence | inhibition, % at 11.9 µM | 360,000 tested, 0.4% active;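 active = inhibition above a per-plate cutoff of the control wells' mean inhibition plus 3 SD, cut at about 5.5% in these data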;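 also: 0% = DMSO wells median and 100% = median of wells with control inhibitor compound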
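Material: T. brucei methionyl-tRNA synthetase, purified; reagent: substrates ATP, L-methionine and bulk Escherichia coli tRNA; dosing: 11.9 µM single point; timing: 15 min plus 2 h at 25 °C; detection: luminescence of leftover ATP; evaluation: % inhibition; control set: DMSO-only wells as low control; replicates: singlicate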
MPTP block – mitochondrial permeability transition pore inhibitors, primary screen, biochemical, isolated mouse mitochondria, absorbance. inhibition, % at 10 µM. 360,000 tested, 1.4% active. Ca2+ swelling absorbance, 30 min;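 active = inhibition of 50% or more, scaled per plate between neutral and stimulator controls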;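 also: 0% = DMSO wells given calcium and 100% = 1 mM EGTA wells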
CHOP inhibitor – inhibitors of CHOP promoter induction, primary screen, cell-based, unfolded protein response, luciferase reporter. CHO-K1 CHOP-promoter luciferase, tunicamycin-induced, 15-18 h. inhibition, % at 10 µM. 220,000 tested, 3.8% active. AID 2732, 2010;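 active = compounds that reduced the stress-induced luciferase reporter signal by more than about 70% of percent inhibition, limit read from the data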;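 also: 0% = tunicamycin plus vehicle and 100% = wells without tunicamycin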
NR3A LBD binder – binders of NR3A ligand-binding domain, primary screen, biophysical, differential scanning fluorimetry, uHTS; NR3A LBD differential scanning fluorimetry, Tm shift; 0% = protein alone, 100% = glycine-bound protein; Tm shift relative to glycine control, % at 25 µM; 340,000 tested, 2.5% active;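 active = melting temperature shift of at least 10% of the positive control shift, at one fixed dose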
WT yeast gro inh – growth inhibition of WT strain, primary screen, mitochondrial fusion inhibitor project, WT and mutant strains, chemical genetic. mitochondrial fusion phenotypic screen. inhibition, % at 10 µM. 190,000 tested, 2.1% active. AID 1362, 2008; in the data active = inhibition above about 58%; tested in S. cerevisiae
EBV gp42 inh – Epstein-Barr virus gp42 inhibitors, primary screen, biochemical, uHTS, fluorescence polarization; Glycoprotein 42 (Epstein-Barr virus (strain AG876)), Q1HVG2; Fluorescence polarization binding assay, mP read-out; inhibition, % (tested at 21.74 µM); 220,000 tested, 0.42% active; AID 1085, 2008; in the data active = inhibition above about 50%
Target sequence (Q1HVG2 whole entry, looked up): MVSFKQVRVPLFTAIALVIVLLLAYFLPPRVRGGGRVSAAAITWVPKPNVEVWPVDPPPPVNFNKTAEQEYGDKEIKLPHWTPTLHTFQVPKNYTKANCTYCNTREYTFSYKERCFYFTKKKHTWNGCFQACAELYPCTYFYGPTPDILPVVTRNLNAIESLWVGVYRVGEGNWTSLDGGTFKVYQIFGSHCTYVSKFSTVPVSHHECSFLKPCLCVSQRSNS
An asterisk follows results filed as active; . = not tested or not shown.

SMILES	TbMetRS inhib	MPTP block	CHOP inhibitor	NR3A LBD binder	WT yeast gro inh	EBV gp42 inh
C/C(=N\N(Cc1ccccc1)c1ccccc1)c1cccnc1	-0.8	4.1	24.8	-1.0	38.7	-7.5
CC(=O)c1ccc(NC(=O)CSc2nc3[nH]ncc3c(=O)[nH]2)cc1	0.0	0.6	.	1.2	.	.
O=C(COC(=O)C12CC3CC(CC(C3)C1)C2)NCCc1ccccc1	-0.5	-1.3	77.0*	2.1	16.0	4.0
Fc1cccc(F)c1/C=C/c1ccc2ccccc2n1	-1.0	-0.4	46.3	6.8	50.5	-0.1
Cn1ncc2c(Nc3cccc(Cl)c3)nc(Nc3cccc(Cl)c3)nc21	-0.4	2.4	-3.9	31.1*	.	5.9
COC(=O)c1cc2c(-c3ccccc3)cc3ccccn3c-2c1C(=O)OC	-1.8	14.4	15.4	-3.3	24.8	61.1*
COc1ccc(NC(=O)c2cccs2)cc1	-0.5	-11.8	-11.9	-18.1	5.3	-15.5
Cc1ccc(S(=O)(=O)N2CCN(CC(=O)N/N=C\c3ccncc3)CC2)cc1	-0.2	-1.0	4.5	2.1	.	-8.3
C=CCOc1c(Br)cc(/C=N/Nc2ccc(C(=O)O)cc2)cc1OCC	4.3	-0.1	56.2	-1.1	63.0*	7.9
COc1ccc(N/C=C/C(=O)c2cc(OC)c(OC)c(OC)c2)cc1	-0.2	2.5	.	30.2*	.	.
CCCCOC(=O)c1ccc(NC(=O)c2ccccc2OC)cc1	-0.1	0.8	36.6	-11.7	64.5*	14.6
O=c1[nH]c(CSc2nc3ccccc3o2)nc2c1cnn2-c1ccccc1	-1.1	1.8	73.8*	-1.8	17.3	-12.8
C=CCc1c(C)[nH]c2c(OC)cccc2c1=S	0.5	-0.7	-9.0	-1.1	67.1*	1.8
NC(=O)c1cccc(-c2coc3c(C(=O)NCCc4ccccc4)cccc23)c1	0.2	0.4	.	.	.	.
CC(C)Cc1nnc(NC(=O)c2ccc(-n3cncn3)c([N+](=O)[O-])c2)s1	1.4	0.1	.	.	.	.
Cn1cc(S(=O)(=O)N2CCC(C(N)=O)CC2)c(=O)n(C)c1=O	-0.4	-0.3	0.6	0.2	-5.9	-14.3
Cn1c(=O)oc2cc(S(=O)(=O)NCCC(=O)N3CCN(c4ccccc4)CC3)ccc21	0.1	-0.9	.	1.8	.	.
O=C(NCc1nc2ccccc2[nH]1)C1=C[C@H](C2CCCCC2)C[C@H](OCc2ccc(CO)cc2)O1	4.8	13.2	28.7	-2.2	16.7	5.1
CC(C)NC(=S)NN(c1ccccc1)c1ccccc1	-1.4	-0.4	19.7	-2.8	40.7	-0.5
O=C(NC1CCCCC1)c1ccc(Cl)c(NC(=O)c2ccccc2F)c1	.	.	1.4	.	2.8	-17.7
COc1ccc(N2CCN(CCNC(=O)Nc3cccc(C)c3C)CC2)cc1	1.8	0.1	.	2.8	.	.
C=CCn1c(SCC(=O)c2cccs2)nc2sc(C)cc2c1=O	-0.2	23.8	50.5	6.5	-7.2	10.0
c1ccc(Nc2nc(-c3ccccc3)nc3ccccc23)cc1	-0.7	0.8	.	11.2*	.	.
COc1ccc(S(=O)(=O)N2CCC(NC(=O)c3ccccc3)CC2)cc1	-0.6	0.5	.	2.5	.	.
Cc1nc2ccc(C(=O)NCc3ccc4c(c3)OCO4)cc2s1	-0.3	-0.6	-3.9	-7.8	64.2*	-0.9
SMILES	TbMetRS inhib	MPTP block	CHOP inhibitor	NR3A LBD binder	WT yeast gro inh	EBV gp42 inh
Cc1cccc(C(=O)NC(C(=O)Nc2nc(-c3ccccn3)cs2)C(C)C)c1 (stereo not drawn)	-0.1	-0.2	33.6	-0.9	72.5*	2.0
Cc1cccc(/C=N/NC(=O)c2ccc(NC(=O)c3ccccc3Cl)cc2)n1	0.0	-1.5	.	-1.4	.	.
CCC(=O)c1c[nH]c(C(=O)NCc2ccco2)c1	-0.4	-2.5	6.3	-0.2	-0.4	-13.9
O=c1oc2ccccc2cc1-c1nc(-c2cccs2)cs1	0.5	1.7	39.1	-6.1	25.2	112.5*
CC(=O)c1c(O)cc(=O)n(-c2ccccc2)c1-c1cccc2ccccc12	-0.2	0.9	-17.7	-1.0	-5.4	-9.8
CCCC[n+]1c2ccccc2cc2ccccc21	-0.8	-3.0	.	22.2*	.	.
Cc1noc(C)c1S(=O)(=O)N(C)C[C@H]1Oc2c(NS(=O)(=O)c3cn(C)cn3)cccc2C(=O)N([C@H](C)CO)C[C@@H]1C	-0.2	-0.4	.	1.2	.	.
COc1cc2c(cc1NC(=O)c1cccc(Br)c1)CCCC2	-0.1	-1.2	52.9	-6.2	72.5*	-8.0
COc1cc([N+](=O)[O-])cc(/C=N/NC(=O)C(C)Nc2cccc(C)c2)c1O (stereo not drawn)	-0.3	-0.6	2.0	-8.3	-23.8	-30.2
COc1ccc(/C=N\NC(=O)c2ccccc2[N+](=O)[O-])cc1COc1c(F)c(F)c(F)c(F)c1F	-0.4	1.5	.	10.0*	.	.
COc1ccccc1NC(=O)c1cc2ccc(O)cc2o/c1=N\O	-0.9	1.1	-7.8	35.6*	-5.9	-25.4
COc1cc(OC)cc(-c2sc3ccc(OC)cc3c2-c2ccc(OCCN3CCOCC3)cc2)c1	-2.1	-0.7	.	11.4*	.	.
COc1ccc(/C=N\NC(=O)c2cccc(Br)c2)c(OC)c1	-0.9	-2.4	0.9	-2.6	5.8	6.3
Nc1[nH]ncc1-c1ccc(F)cc1	-1.8	-1.0	-10.0	-0.8	11.8	-3.2
Cc1nn(-c2ccccc2)c2sc(C(=O)N3CCCCC3)cc12	-0.8	-2.9	81.9*	-2.1	14.2	4.5
CC(C)Cc1n[nH]c(=O)[nH]1	-0.9	0.3	83.2*	-1.9	11.1	-18.2
CCCCOc1nc2ccccc2nc1NS(=O)(=O)c1ccc(F)cc1	-0.7	0.8	.	-1.1	.	.
O=S(=O)(c1ccccc1)c1cnc(-c2cccnc2)nc1-c1ccccc1	0.0	1.4	33.1	-0.3	8.0	-9.7
COc1cccc(N(CC(=O)Nc2cccc(C(C)=O)c2)S(C)(=O)=O)c1	0.0	-3.1	29.9	-0.6	1.7	-3.0
CC1(CO)COC(c2ccccc2)=N1 (stereo not drawn)	0.3	0.0	3.0	1.5	.	21.6
COc1ccc(C(=O)Nc2ccc(NC(=O)c3cccc(F)c3)cn2)cc1	-0.2	-1.8	.	2.5	.	.
N#CC(C(=O)Nc1ccc(Cl)c(Cl)c1)=C1Nc2ccccc2N1	0.0	5.7	72.9*	3.6	-5.0	11.7
O=C(COC(=O)COc1cccc(F)c1)NCCC1=CCCCC1	-0.9	-1.2	4.7	0.4	-2.5	7.5
